In ChEMBL document CHEMBL4725360, “Optimization of Acetazolamide-Based Scaffold as Potent Inhibitors of Vancomycin-Resistant Enterococcus” (J Med Chem, 2020):
In brackets after ≈: the same amount, converted by molar mass. Activity calls are given as the source filed them. The calls are words filed in the database; no cut-off is given here.

Assays:
[1] = tested on: Enterococcus faecalis; test: Antibacterial activity against Enterococcus faecalis NR-31970 incubated for 18 to 20 hrs under aerobic condition by CLSI protocol based broth microdilution assay; format: functional, organism-based; settings: time hrs 18-20
Procedure, shortened: (§1)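 Broth microdilution per CLSI. Strains grown aerobically overnight on trypticase soy agar at 37 °C. Inoculum set to 0.5 McFarland, diluted in trypticase soy broth to about 5 × 10⁵ CFU/mL. Agents serially diluted, plates incubated aerobically at 37 °C for 18–20 h. MIC is the lowest concentration with no visible growth. Compound stocks 10 mg/mL in DMSO.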

[2] = tested on: Enterococcus faecium; test: Antibacterial activity against Enterococcus faecium NR-31972 incubated for 18 to 20 hrs under aerobic condition by CLSI protocol based broth microdilution assay; format: functional; settings: time hrs 18-20; procedure, shortened: as §1
[3] = Half life in human liver microsomes after 60 mins; format: ADME, Microsome; settings: 1 h
[4] = Cmax in ICR mouse at 10 mg/kg, po administered via gavage and measured after 30 mins by LC/MS/MS analysis; format: ADME, organism-based; parameters: route oral, dose 10 mg/kg, time 10-1440; settings: in vivo, 0.5 h
Procedure, shortened: (§2)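 Male ICR mice, 10 mg/kg single oral gavage; n = 3 mice per time point, 8 time points from 10 to 1440 min. Plasma taken by cardiac puncture and mixed with buffer containing oxybutynin internal standard. Samples diluted with acetonitrile, then LC/MS/MS on C18 with acetonitrile/water–formic acid mobile phases in MRM mode. Concentration read off a standard curve.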

[5] = tested on: Enterococcus faecium; test: Antibacterial activity against Enterococcus faecium NR-31971 incubated for 18 to 20 hrs under aerobic condition by CLSI protocol based broth microdilution assay; format: functional; settings: time hrs 18-20; procedure, shortened: as §1
[6] = tested on: Enterococcus faecium; test: Antibacterial activity against Enterococcus faecium HM965 incubated for 18 to 20 hrs under aerobic condition by CLSI protocol based broth microdilution assay; format: functional; settings: time hrs 18-20; procedure, shortened: as §1
[7] = Dose normalized AUC in ICR mouse at 10 mg/kg, po administered via gavage and measured after 10 to 1440 mins by LC/MS/MS analysis; format: ADME, organism-based; settings: in vivo, time 10-1440 min; procedure, shortened: as §2
[8] = Tmax in ICR mouse at 10 mg/kg, po administered via gavage and measured after 10 to 1440 mins by LC/MS/MS analysis; format: ADME, organism-based; settings: in vivo, time 10-1440 min; procedure, shortened: as §2
[9] = tested on: Enterococcus faecium; test: Antibacterial activity against Enterococcus faecium NR-31914 incubated for 18 to 20 hrs under aerobic condition by CLSI protocol based broth microdilution assay; format: functional; settings: time hrs 18-20; procedure, shortened: as §1
[10] = tested on: Enterococcus faecalis; test: Antibacterial activity against Enterococcus faecalis HM-334 incubated for 18 to 20 hrs under aerobic condition by CLSI protocol based broth microdilution assay; format: functional; settings: time hrs 18-20; procedure, shortened: as §1
[11] = tested on: Enterococcus faecium; test: Antibacterial activity against Enterococcus faecium NR-32065 incubated for 18 to 20 hrs under aerobic condition by CLSI protocol based broth microdilution assay; format: functional; settings: time hrs 18-20; procedure, shortened: as §1
[12] = MRT in ICR mouse at 10 mg/kg, po administered via gavage and measured after 10 to 1440 mins by LC/MS/MS analysis; format: ADME, organism-based; settings: in vivo, time 10-1440 min; procedure, shortened: as §2
[13] = tested on: Enterococcus faecium; test: Antibacterial activity against Enterococcus faecium NR-31903 incubated for 18 to 20 hrs under aerobic condition by CLSI protocol based broth microdilution assay; format: functional; settings: time hrs 18-20; procedure, shortened: as §1
[14] = Plasma concentration in ICR mouse at 10 mg/kg, po administered via gavage and measured after 10 to 1440 mins by LC/MS/MS analysis; format: ADME, organism-based; settings: in vivo, time 10-1440 min; procedure, shortened: as §2
[15] = Cytotoxicity against human Caco2 cells incubated for 2 hrs by MTS assay; format: cell-based; settings: Caco-2 cells
Procedure, shortened: (§3)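 Caco-2 cells maintained in DMEM with 10% FBS, non-essential amino acids and penicillin-streptomycin at 37 °C, 5% CO₂. Compound exposure for 2 h in serum-free medium at several concentrations; DMSO-matched controls. Viability expressed relative to DMSO controls (mean ± SD), and CC₅₀ derived.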

[16] = tested on: Caco-2; test: Cytotoxicity against human Caco2 cells at 128 ug/ml incubated for 2 hrs by MTS assay; format: cell-based; settings: caco-2, 2 h, dose 128 µg/ml; procedure, shortened: as §3
[17] = tested on: Enterococcus faecium; test: Inhibition of carbonic anhydrase in Enterococcus faecium ATCC 700221 assessed as antibacterial activity incubated for 18 to 20 hrs in presence of 5% CO2 by CLSI protocol based broth microdilution assay; settings: time hrs 18-20
Procedure, shortened: (§4)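 CLSI broth microdilution: inoculum about 5 × 10⁵ CFU/mL in trypticase soy broth with serial dilutions of agents. Paired plates incubated at 37 °C for 18–20 h, one set in ambient air ("normal"), the other under 5% CO₂. MIC is the lowest concentration completely inhibiting visible growth.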

[18] = Apparent permeability across apical to basolateral side in human Caco2 cells; format: ADME, cell-based; settings: caco-2
Procedure, shortened: (§5)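 Bi-directional Caco-2 monolayer permeability, run at Eurofins: donor at pH 6.5, receiver at pH 7.4, both A→B and B→A. Papp derived from receiver concentration at the end point, incubation time, monolayer area and mid-point donor concentration. Concentrations taken as peak areas.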

[19] = tested on: Enterococcus faecalis; test: Antibacterial activity against Enterococcus faecalis NR-31975 incubated for 18 to 20 hrs under aerobic condition by CLSI protocol based broth microdilution assay; format: functional, organism-based; settings: time hrs 18-20; procedure, shortened: as §1
[20] = tested on: Enterococcus faecium; test: Antibacterial activity against Enterococcus faecium NR-32052 incubated for 18 to 20 hrs under aerobic condition by CLSI protocol based broth microdilution assay; format: functional; settings: time hrs 18-20; procedure, shortened: as §1
[21] = AUC(0 to infinity) in ICR mouse at 10 mg/kg, po administered via gavage and measured after 10 to 1440 mins by LC/MS/MS analysis; format: ADME, organism-based; parameters: route oral, dose 10 mg/kg, time 10-1440; settings: in vivo; procedure, shortened: as §2
[22] = tested on: Enterococcus faecalis; test: Antibacterial activity against Enterococcus faecalis HM-335 incubated for 18 to 20 hrs under aerobic condition by CLSI protocol based broth microdilution assay; format: functional; settings: time hrs 18-20; procedure, shortened: as §1
[23] = tested on: Enterococcus faecium; test: Inhibition of carbonic anhydrase in Enterococcus faecium ATCC 700221 assessed as antibacterial activity incubated for 18 to 20 hrs in presence of ambient air by CLSI protocol based broth microdilution assay; settings: time hrs 18-20; procedure, shortened: as §4
[24] = tested on: Enterococcus faecium; test: Bacteriostatic activity against Enterococcus faecium ATCC 700221 assessed as reduction in bacterial burden at 5 times MIC preincubated for 24 hrs followed by replating on soya agar plates and measured after 16 hrs by time-kill assay; format: functional, organism-based
Procedure, shortened: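 E. faecium ATCC 700221 overnight culture diluted in trypticase soy broth to 3.5 × 10⁶ CFU/mL. […] Samples taken at 2, 4, 6, 8, 12 and 24 h, diluted in PBS and plated on trypticase soy agar. Colonies counted after 16 h at 37 °C. Detection limit 100 CFU/mL. Two-way ANOVA with Dunnett's test.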

[25] = tested on: Enterococcus faecium; test: Antibacterial activity against Enterococcus faecium NR-31916 incubated for 18 to 20 hrs under aerobic condition by CLSI protocol based broth microdilution assay; format: functional; settings: time hrs 18-20; procedure, shortened: as §1
[26] = tested on: Enterococcus faecium; test: Antibacterial activity against Enterococcus faecium NR-28978 incubated for 18 to 20 hrs under aerobic condition by CLSI protocol based broth microdilution assay; format: functional; settings: time hrs 18-20; procedure, shortened: as §1
[27] = Aqueous solubility of compound in pH 7.4 PBS measured at 24 hrs by HPLC analysis; format: physicochemical; settings: buffer, pH 7.4, 24 h
Procedure, shortened: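 HPLC principal-peak area of the buffer sample compared with a 200 μM calibration standard in methanol/water 60/40.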

[28] = Metabolic stability in human liver microsomes assessed as compound remaining measured after 60 mins; format: ADME, Microsome; settings: 1 h
Procedure, shortened: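 Human liver microsomes at 0.1 mg/mL, 37 °C. Percent parent remaining at 60 min, mean of 2 replicates.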

[29] = tested on: Enterococcus faecium; test: Antibacterial activity against Enterococcus faecium HM968 incubated for 18 to 20 hrs under aerobic condition by CLSI protocol based broth microdilution assay; format: functional; settings: time hrs 18-20; procedure, shortened: as §1
[30] = Apparent permeability across basolateral to apical side in human Caco2 cells; format: ADME, cell-based; settings: caco-2; procedure, shortened: as §5
[31] = Drug excretion in ICR mouse at 10 mg/kg, po administered via gavage and measured after 1440 mins by LC/MS/MS analysis; format: ADME, organism-based; settings: in vivo, read-out: Drug excretion

Structure (SMILES): NS(=O)(=O)c1nnc(NC(=O)CCC2CCCCC2)s1
- Activity [1]: Active
- MIC [2]: 0.015 µg/mL (≈ 0.0471 µM)
- t1/2 [3]: 1.23 h
- Cmax [4]: 456 ng/mL
- MIC [5]: 0.007 µg/mL (≈ 0.022 µM)
- MIC [6]: 0.007 µg/mL (≈ 0.022 µM)
- AUC/dose [7]: 56 kg·ng·h/mL/mg
- Tmax [8]: 0.5 h
- MIC [9]: 0.03 µg/mL (≈ 0.0942 µM)
- MIC [10]: 0.007 µg/mL (≈ 0.022 µM)
- MIC [11]: 0.015 µg/mL (≈ 0.0471 µM)
- MRT [12]: 1.35 h
- MIC [13]: 0.015 µg/mL (≈ 0.0471 µM)
- Cp [14]: 184 ng/mL
- CC50 at 2 h [15]: > 128 µg/mL
- Activity [16]: Non-Toxic
- inhibition [17]: inactive
- Papp [18]: 6.5 10^-6 cm/s
- Activity [19]: Active
- MIC [20]: 0.015 µg/mL (≈ 0.0471 µM)
- AUC(0-inf) [21]: 562 ng·h/mL
- MIC [22]: 0.03 µg/mL (≈ 0.0942 µM)
- inhibition [23]: Active
- Activity [24]: Active
- MIC [25]: 0.03 µg/mL (≈ 0.0942 µM)
- MIC [26]: 0.06 µg/mL (≈ 0.188 µM)
- solubility [27]: 32.8 µM (≈ 10.4 µg/mL)
- Stabilty [28]: 62%
- MIC [29]: 0.03 µg/mL (≈ 0.0942 µM)
- Papp [30]: 14.1 10^-6 cm/s
- dose excreted at 24 h [31]: 100%
